Experiment [1] concerns the target T1, Enoyl-[acyl-carrier-protein] reductase [NADH] (Mycobacterium tuberculosis) (UniProt P9WGR1).
T1 sequence (whole entry): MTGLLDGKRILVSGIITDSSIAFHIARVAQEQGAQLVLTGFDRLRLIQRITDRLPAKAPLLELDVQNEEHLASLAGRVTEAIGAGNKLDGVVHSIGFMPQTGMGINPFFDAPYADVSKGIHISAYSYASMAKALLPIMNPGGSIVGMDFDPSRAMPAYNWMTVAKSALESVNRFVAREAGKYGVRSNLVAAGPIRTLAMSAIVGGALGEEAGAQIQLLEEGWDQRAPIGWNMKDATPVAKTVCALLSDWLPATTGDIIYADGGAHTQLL
Put plainly: Inhibition of InhA in Mycobacterium tuberculosis H37Ra assessed as accumulation of trehalose monomycolates at 200 uM incubated for 48 hrs using [14C]acetate by TLC based metabolic labeling assay relative to control. An outline of the steps:
(§1)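 H37Ra was grown statically at 37 °C in 7H9/ADC/0.05% Tween 80 to OD600 0.290. Compound was added at 200 μM final (1% DMSO), with isoniazid 40 μM as control inhibitor. After 24 h shaking, 14C acetate (0.5 μCi/mL) was added for another 24 h. Total lipids were extracted with chloroform/methanol and washed biphasically. TLC in chloroform/methanol/water 20:4:0.5, then autoradiography.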

Experiment [2] has as its target T1, Enoyl-[acyl-carrier-protein] reductase [NADH] (Mycobacterium tuberculosis). Put plainly: Inhibition of InhA in Mycobacterium tuberculosis H37Ra assessed as decrease in trehalose dimycolates level at 200 uM incubated for 48 hrs using [14C]acetate by TLC based metabolic labeling assay relative to control. The method, boiled down: as §1
For experiment [3] the target is unchanged. Put plainly: Inhibition of InhA in Mycobacterium tuberculosis H37Ra assessed as reduction in mycolic acids synthesis by measuring FAME level at 200 uM incubated for 48 hrs using [14C]acetate by TLC based metabolic labeling assay relative to control. An outline of the steps:
(§2)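 H37Ra in 7H9/ADC/Tween 80 at OD600 0.290 received compound at 200 μM final (1% DMSO), with isoniazid 40 μM as control. After 24 h, 14C acetate (0.5 μCi/mL) was added for a further 24 h. FAMEs and MAMEs were prepared from whole cells, loaded normalised to OD600, separated by TLC, and detected by autoradiography.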

Experiment [4] has the same target. Put plainly: Inhibition of InhA in Mycobacterium tuberculosis H37Ra assessed as reduction in mycolic acids synthesis by measuring MAME level at 200 uM incubated for 48 hrs using [14C]acetate by TLC based metabolic labeling assay relative to control. An outline of the steps: as §2
The target is the same in experiment [5]. The experiment is described as follows: Binding affinity to hexahistidine-SUMO tagged Mycobacterium tuberculosis InhA expressed in Escherichia coli BL21(DE3) at 1 mM in presence of 0.5 mM NAD+ by NMR spectroscopy. The method, boiled down: (§3)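 Ligand-observed NMR binding (CPMG T2 relaxation, WaterLOGSY, STD): 20 μM InhA (His6-SUMO tag removed by Ulp1, then gel-filtered) with 0.5 mM NAD+ and fragment at 1 mM. All three techniques were run on each fragment to validate thermal-shift hits.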

The target is the same in experiment [6]. The experiment is described as follows: Binding affinity to hexahistidine-SUMO tagged Mycobacterium tuberculosis InhA expressed in Escherichia coli BL21(DE3) at 1 mM in presence of 0.5 mM NAD+ by CPMG NMR analysis. An outline of the steps:
as §3

The target is the same in experiment [7]. The experiment is described as follows: Binding affinity to hexahistidine-SUMO tagged Mycobacterium tuberculosis InhA expressed in Escherichia coli BL21(DE3) at 1 mM in presence of 0.5 mM NAD+ by WaterLOGSY NMR analysis. An outline of the steps:
as §3

Experiment [8] has the same target. The experiment is described as follows: Inhibition of hexahistidine-SUMO tagged Mycobacterium tuberculosis InhA expressed in Escherichia coli BL21(DE3) at 2 mM preincubated for 10 mins with NADH before addition of 2-trans-octanoyl-CoA as substrate and measured after 20 mins by NADH oxidation detection based colorimetric assay relative to control. An outline of the steps:
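InhA 100 nM in PIPES pH 7.5/NaCl/EDTA was preincubated 10 min with 0.25 mM NADH and fragment (1% DMSO). Reaction started with 1.5 mM 2-trans-octanoyl-CoA. A340 decrease was followed for 20 min.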

Experiment [9] has as its target T2, Enoyl-[acyl-carrier-protein] reductase [NADH] (Mycobacterium tuberculosis, UniProt P9WGR1).
T2 sequence (P9WGR1 whole entry): T1 sequence (whole entry)
The experiment is described as follows: Inhibition of hexahistidine-SUMO tagged Mycobacterium tuberculosis InhA expressed in Escherichia coli BL21(DE3) at preincubated for 10 mins with NADH before addition of 2-trans-octanoyl-CoA as substrate and measured after 20 mins by NADH oxidation detection based colorimetric assay.

The target in experiment [10] is T1, Enoyl-[acyl-carrier-protein] reductase [NADH] (Mycobacterium tuberculosis). The experiment is described as follows: Inhibition of hexahistidine-SUMO tagged Mycobacterium tuberculosis InhA expressed in Escherichia coli BL21(DE3) at 0.1 mM preincubated for 10 mins with NADH before addition of 2-trans-octanoyl-CoA as substrate and measured after 20 mins by NADH oxidation detection based colorimetric assay relative to control. An outline of the steps: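 Percent inhibition at 100 μM: tag-cleaved InhA (100 nM) in 30 mM PIPES pH 7.5, 50 mM NaCl, 0.1 mM EDTA was preincubated 10 min at room temperature with 0.25 mM NADH and compound (1% DMSO). Reaction started with 1.5 mM 2-trans-octanoyl-CoA final. NADH oxidation was read at 340 nm for 20 min.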

Calls of active or inactive are those of the source. The calls are words filed in the database; no cut-off is given here.

For the molecule `NCc1cccc(NS(=O)(=O)c2cc3ccccc3s2)c1`, the inhibition result in [1], in experiment [2], in experiment [3] and in experiment [4] was “inactive” in each case.
On to `NNC(=O)c1ccncc1`, for which the inhibition in experiment [3] and in experiment [4] was 100% each time.
Regarding `O=C(O)/C=C/c1cccc(C(F)(F)F)c1`, the result in [5], in experiment [6] and in experiment [7] was Active.
Consider `O=C(O)c1ccccc1-n1cccn1`, for which the outcome in experiment [5], in [6] and in experiment [7] was Active. Besides, the inhibition result in experiment [8] is “inactive”.
As to `O=C(O)c1cc2ccccc2cc1O`, the outcome in experiment [5], in [6] and in [7] was Active. The inhibition entry in experiment [8] is “inactive”.
As for `NCc1cccc(NS(=O)(=O)c2cc3ccccc3o2)c1`, the inhibition result in experiment [1], in experiment [2], in experiment [3] and in [4] was “inactive” each time. Also, the IC50 in experiment [9] worked out at 22 µM.
Consider `Cc1c(S(=O)(=O)Nc2cccc(CN)c2)sc2ccc(F)cc12`, for which the inhibition result in [1], in [2], in [3] and in [4] was “inactive” throughout.
For `O=C(O)CCc1cccc(Cl)c1`, the result in experiment [5], in [6] and in experiment [7] was Active. Besides, in experiment [8], the inhibition result is “inactive”.
Turning to `O=C(O)c1ccccc1C(=O)c1ccc(Cl)c([N+](=O)[O-])c1`, the result in [5], in experiment [6] and in experiment [7] was Active. Moreover, in experiment [8], the inhibition entry is “inactive”.
For the molecule `NCc1cccc(NS(=O)(=O)/C=C/c2cccc(C(F)(F)F)c2)c1`, the inhibition entry in experiment [1], in experiment [2], in experiment [3] and in [4] was “Active” each time.
With `NCc1ccc(NS(=O)(=O)/C=C/c2cccc(C(F)(F)F)c2)cc1`, the inhibition entry in experiment [1], in experiment [2], in [3] and in experiment [4] was “inactive” each time.
The molecule `NC(=O)c1cccc(NS(=O)(=O)/C=C/c2cccc(C(F)(F)F)c2)c1` came in with an inhibition in [10] of 0%.
Take `Cc1c(S(=O)(=O)Nc2cccc(CN)c2)sc2ccc(Cl)cc12`: the inhibition result in experiment [1], in experiment [2], in experiment [3] and in experiment [4] was “inactive” each time.

Values taken from ChEMBL document CHEMBL4402593, “Fragment-Based Design of Mycobacterium tuberculosis InhA Inhibitors” (J Med Chem, 2020).
